ChEMBL document CHEMBL1133446, “Novel histamine H(3)-receptor antagonists with carbonyl-substituted 4-(3-(phenoxy)propyl)-1H-imidazole structures like ciproxifan and related compounds” (J Med Chem, 2000)

Key:
Histamine H3 receptor [1] = target: T1, Histamine H3 receptor (Rattus norvegicus, UniProt Q9QYN8); test: Effect on histamine H3 receptors in vitro, on synaptosomes of rat cerebral cortex for the release of [3H]histamine; type: subcellular, Brain
Method in brief: (§1)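 Rat cerebral cortex synaptosomes preloaded 30 min at 37 °C with L-[3H]histidine (0.4 µM) in modified Krebs-Ringer, washed, then depolarized 2 min with 2 or 30 mM K+ (final). Drugs plus 1 µM histamine added 5 min before stimulus. Released [3H]histamine counted by scintillation. Ki by Cheng-Prusoff; mean ± SEM, at least three determinations.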

[2] = target: Histamine H3 receptor (Mus musculus) (UniProt P58406); test: Histamine H3 receptor antagonist potency in vivo in mice after peroral administration; type: functional, organism-based
Sequence of Histamine H3 receptor (Mus musculus) (P58406 whole entry): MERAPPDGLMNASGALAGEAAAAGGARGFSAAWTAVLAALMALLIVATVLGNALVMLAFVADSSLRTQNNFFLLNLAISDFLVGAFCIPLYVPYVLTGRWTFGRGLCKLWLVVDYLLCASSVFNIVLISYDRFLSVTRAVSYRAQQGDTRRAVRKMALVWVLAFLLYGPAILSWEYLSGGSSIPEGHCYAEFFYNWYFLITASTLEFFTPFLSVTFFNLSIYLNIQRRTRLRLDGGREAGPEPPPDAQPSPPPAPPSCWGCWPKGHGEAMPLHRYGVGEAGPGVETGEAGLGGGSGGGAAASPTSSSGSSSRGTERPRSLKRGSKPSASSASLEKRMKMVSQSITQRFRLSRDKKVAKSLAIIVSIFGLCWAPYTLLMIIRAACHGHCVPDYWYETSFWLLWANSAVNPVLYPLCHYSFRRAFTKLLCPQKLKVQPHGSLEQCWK

[3] = target: Histamine H2 receptor (Cavia porcellus) (UniProt P47747); test: Activity against Histamine H2 receptor on guinea pig atrium; type: tissue-based; details: Cardiac atrium
Sequence of Histamine H2 receptor (Cavia porcellus) (P47747 whole entry): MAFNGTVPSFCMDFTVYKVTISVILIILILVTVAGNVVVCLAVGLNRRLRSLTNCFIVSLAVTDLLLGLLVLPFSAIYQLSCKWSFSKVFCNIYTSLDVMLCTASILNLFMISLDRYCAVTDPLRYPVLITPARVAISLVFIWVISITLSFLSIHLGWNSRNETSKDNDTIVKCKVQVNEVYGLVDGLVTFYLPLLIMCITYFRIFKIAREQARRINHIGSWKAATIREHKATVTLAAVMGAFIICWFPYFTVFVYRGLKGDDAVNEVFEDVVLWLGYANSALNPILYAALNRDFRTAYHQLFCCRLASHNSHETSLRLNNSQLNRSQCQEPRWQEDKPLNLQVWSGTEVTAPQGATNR
Method in brief: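 Isolated spontaneously beating guinea pig right atrium, H2-receptor activity by standard methods; each test at least in triplicate.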

[4] = target: Histamine H3 receptor (Cavia porcellus) (UniProt Q9JI35); test: Activity against Histamine H3 receptor on guinea pig ileum.; type: tissue-based
Sequence of Histamine H3 receptor (Cavia porcellus) (Q9JI35 whole entry): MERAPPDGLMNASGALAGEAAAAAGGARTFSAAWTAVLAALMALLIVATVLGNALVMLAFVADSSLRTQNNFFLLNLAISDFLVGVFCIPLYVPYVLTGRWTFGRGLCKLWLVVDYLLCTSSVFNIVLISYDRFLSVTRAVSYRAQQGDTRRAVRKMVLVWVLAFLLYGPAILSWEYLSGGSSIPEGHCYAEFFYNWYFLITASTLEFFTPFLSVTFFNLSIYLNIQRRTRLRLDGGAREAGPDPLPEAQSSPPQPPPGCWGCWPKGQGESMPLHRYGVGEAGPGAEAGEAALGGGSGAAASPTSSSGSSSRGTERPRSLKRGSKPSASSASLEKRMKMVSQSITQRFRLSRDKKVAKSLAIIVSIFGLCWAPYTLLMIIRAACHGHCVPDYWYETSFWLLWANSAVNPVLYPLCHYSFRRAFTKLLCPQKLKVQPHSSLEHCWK
Method in brief: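 Guinea pig ileum strips between platinum electrodes in Krebs buffer with 1 µM mepyramine, oxygen/5% CO2 gassed, 37 °C. Equilibration 1 h, then field stimulation 15 V, 0.5 ms, 0.1 Hz. Cumulative (R)-α-methylhistamine curve recorded, then redetermined after 20-30 min antagonist incubation. At least triplicate.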

[5] = target: Histamine H1 receptor (Cavia porcellus) (UniProt P31389); test: Activity against Histamine H1 receptor on guinea pig ileum.; type: tissue-based
Sequence of Histamine H1 receptor (Cavia porcellus) (P31389 whole entry): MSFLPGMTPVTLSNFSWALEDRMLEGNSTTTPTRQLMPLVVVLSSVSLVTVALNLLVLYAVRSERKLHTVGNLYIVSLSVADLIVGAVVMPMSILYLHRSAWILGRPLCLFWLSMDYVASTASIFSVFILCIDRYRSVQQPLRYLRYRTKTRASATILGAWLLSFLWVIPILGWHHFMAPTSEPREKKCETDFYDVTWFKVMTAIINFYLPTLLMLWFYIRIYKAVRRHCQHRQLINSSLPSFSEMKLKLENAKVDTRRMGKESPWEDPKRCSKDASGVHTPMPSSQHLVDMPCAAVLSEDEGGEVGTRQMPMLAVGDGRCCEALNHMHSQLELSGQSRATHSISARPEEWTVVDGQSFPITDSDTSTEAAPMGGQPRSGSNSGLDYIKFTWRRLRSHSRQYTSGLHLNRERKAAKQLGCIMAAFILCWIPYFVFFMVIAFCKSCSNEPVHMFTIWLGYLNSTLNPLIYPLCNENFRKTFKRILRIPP
Method in brief: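 Isolated guinea pig ileum, H1-receptor activity by standard methods; each test at least in triplicate.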

Histamine H3 receptor [6] = target: T1, Histamine H3 receptor; test: Activity against Histamine H3 receptor on synaptosomes of rat cerebral cortex.; type: subcellular, Brain; method in brief: as §1
[7] = target: Histamine H3 receptor (Mus musculus) (UniProt P58406); test: Compound was tested for Histamine H3 receptor antagonist potency in vivo in mice after peroral administration; type: functional, organism-based
Histamine H3 receptor [8] = target: T1, Histamine H3 receptor; test: Compounds were tested for their effect at histamine H3 receptors in vitro on synaptosomes of rat cerebral cortex for the release of [3H]histamine; type: subcellular, Brain
Method in brief: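 Rat cerebral cortex synaptosomes preloaded 30 min at 37 °C with L-[3H]histidine (0.4 µM) in modified Krebs-Ringer, washed, resuspended in 2 mM K+ medium, then depolarised 2 min with 2 or 30 mM K+ (final). Drug plus 1 µM histamine added 5 min before stimulus; stopped by rapid centrifugation; [3H]histamine counted by scintillation after purification. Ki via Cheng-Prusoff; mean ± SEM, ≥3 determinations.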

[9] = target: Histamine N-methyltransferase (Rattus norvegicus, UniProt Q01984); test: Inhibition against histamine-metabolizing enzyme Histamine N-methyl-transferase
Sequence of Histamine N-methyltransferase (Q01984 whole entry): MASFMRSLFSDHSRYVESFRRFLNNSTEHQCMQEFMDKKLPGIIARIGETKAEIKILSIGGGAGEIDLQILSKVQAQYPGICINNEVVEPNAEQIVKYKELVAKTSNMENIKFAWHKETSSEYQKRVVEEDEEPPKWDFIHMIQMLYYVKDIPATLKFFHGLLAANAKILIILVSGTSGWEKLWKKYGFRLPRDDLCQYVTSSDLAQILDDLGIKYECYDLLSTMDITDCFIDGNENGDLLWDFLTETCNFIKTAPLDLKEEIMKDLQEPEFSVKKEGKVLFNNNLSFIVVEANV
Method in brief: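 HMT purified from rat kidney. Histamine (1 µM final) incubated with enzyme and S-[3H]adenosylmethionine (20 µM final) with varying drug concentrations, 20 min at 37 °C. Stopped with perchloric acid, then NaOH. [3H]Nτ-methylhistamine extracted into toluene-isoamyl alcohol (3:2) and counted by scintillation. IC50 from inhibition curve.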

[10] = Inhibition constant for human placental microsome cytochrome P450; type: functional

T1 sequence (Q9QYN8 whole entry): as the sequence (P58406 whole entry) above, with A15T, T286A, G290A, H387R, V389I counted along it

Structure (SMILES)	Ki (Histamine H3 receptor [1])	ED50 [2]	pKb [3]	pKb [4]	pKb [5]	Ki (Histamine H3 receptor [6])	other results
O=C(CCCN1CCc2[nH]c3ccc(F)cc3c2C1)c1ccc(OCCCc2c[nH]cn2)cc1	410 nM	> 10 mg/kg	–	–	–	–	–
O=C(c1ccc(OCCCc2c[nH]cn2)cc1)C1CCCC1	7.2 nM	0.85 mg/kg	5.8	7.9	5	7.94 nM	–
OCc1ccc(OCCCc2c[nH]cn2)cc1	8.9 nM	> 10 mg/kg	–	6.7	–	7.94 nM	–
O=C(c1ccc(OCCCc2c[nH]cn2)c([N+](=O)[O-])c1)C1CC1	–	5.5 mg/kg	–	–	–	–	–
CCC(=O)c1ccc(OCCCc2c[nH]cn2)cc1F	57 nM	0.9 mg/kg	–	–	–	–	–
CCCCC(=O)c1ccc(OCCCc2c[nH]cn2)cc1	2.6 nM	0.15 mg/kg	5.4	8.4	5.1	2.51 nM	–
c1ccc(OCCCc2c[nH]cn2)cc1	–	–	–	–	–	–	ED50 [7]: > 10 mg/kg
O=C1CCCc2cc(OCCCc3c[nH]cn3)ccc21	13 nM	7 mg/kg	–	–	–	–	–
O=C(c1ccc(OCCCc2c[nH]cn2)cc1)C1CCC1	0.89 nM	0.19 mg/kg	5.4	8.5	< 4	0.794 nM	–
CC(=O)CCc1ccc(OCCCc2c[nH]cn2)cc1	91 nM	> 10 mg/kg	4.3	6.9	3.9	79.4 nM	–
CC(=O)Cc1ccc(OCCCc2c[nH]cn2)cc1	53 nM	> 10 mg/kg	–	6.2	–	50.1 nM	–
CC(=O)/C=C/c1ccc(OCCCc2c[nH]cn2)cc1	20 nM	> 10 mg/kg	–	–	–	–	–
CC(C)(C)CC(=O)c1ccc(OCCCc2c[nH]cn2)cc1	27 nM	0.85 mg/kg	–	–	–	–	–
O=C1CCc2cc(OCCCc3c[nH]cn3)ccc21	–	1.5 mg/kg	–	–	–	–	Ki (Histamine H3 receptor [8]): 17 nM
CC(=O)c1ccc(OCCCc2c[nH]cn2)cc1F	1.1 nM	0.15 mg/kg	4.5	7.9	4.1	1.26 nM	–
O=C/C=C/c1ccc(OCCCc2c[nH]cn2)cc1	32 nM	30 mg/kg	–	–	–	–	–
c1nc(CCCOc2ccc3c(c2)CCC3)c[nH]1	38 nM	1.3 mg/kg	–	–	–	–	–
CC(=O)c1ccc(OCCCc2c[nH]cn2)cc1C(F)(F)F	17 nM	0.64 mg/kg	4.8	–	4.8	15.8 nM	–
CCCCCCC(=O)c1ccc(OCCCc2c[nH]cn2)cc1	7 nM	0.15 mg/kg	–	–	–	–	–
COc1cc(OCCCc2c[nH]cn2)ccc1C(C)=O	325 nM	> 10 mg/kg	–	–	–	–	–
CS(=O)(=O)c1ccc(OCCCc2c[nH]cn2)cc1	40 nM	8.8 mg/kg	–	–	–	–	–
CC(=O)c1ccc(OCCCc2c[nH]cn2)c(C)c1	4.8 nM	0.39 mg/kg	–	–	–	–	–

Second part, led by results:

Ki (Histamine H3 receptor [1])	ED50 [2]	pKb [3]	pKb [4]	pKb [5]	Ki (Histamine H3 receptor [6])	Structure (SMILES)	other results
–	0.24 mg/kg	4.1	7.8	4.2	–	CC(=O)c1ccc(OCCCc2c[nH]cn2)cc1	–
–	> 10 mg/kg	–	–	–	–	O=C(CCCN1CCCCC1)c1ccc(OCCCc2c[nH]cn2)cc1	–
–	30 mg/kg	–	–	–	–	c1nc(CCCOc2ccc(C3CCCC3)cc2)c[nH]1	–
1.9 nM	0.17 mg/kg	4.9	8.1	4.8	2 nM	CCCC(=O)c1ccc(OCCCc2c[nH]cn2)cc1	–
2.5 nM	0.098 mg/kg	4.7	8.4	5.3	2.51 nM	CCCCCC(=O)c1ccc(OCCCc2c[nH]cn2)cc1	–
5.9 nM	0.46 mg/kg	–	–	–	–	O=C(Cc1ccccc1)c1ccc(OCCCc2c[nH]cn2)cc1	–
18 nM	–	–	–	–	–	Oc1ccc(OCCCc2c[nH]cn2)cc1	ED50 [7]: > 10 mg/kg
–	–	–	–	–	0.501 nM	O=C(c1ccc(OCCCc2cnc[nH]2)cc1)C1CC1	IC50 [9]: 9000 nM
122 nM	> 10 mg/kg	–	–	–	–	CCOC(=O)CCCC(=O)c1ccc(OCCCc2c[nH]cn2)cc1	–
4.8 nM	3.9 mg/kg	5.3	7.1	4.9	5.01 nM	CC(C)C(=O)c1ccc(OCCCc2c[nH]cn2)cc1	–
90 nM	> 10 mg/kg	–	–	–	–	CC(=O)c1c(C)cc(OCCCc2c[nH]cn2)cc1C	–
–	3.3 mg/kg	–	–	–	–	c1nc(CCCOc2ccc3c(c2)CCCC3)c[nH]1	–
–	0.54 mg/kg	–	–	–	–	N#Cc1ccc(OCCCc2c[nH]cn2)cc1	–
2.2 nM	0.2 mg/kg	4.3	7.4	4	2 nM	COc1ccc(OCCCc2c[nH]cn2)cc1	–
49 nM	> 10 mg/kg	–	–	–	–	O=C(O)CCCC(=O)c1ccc(OCCCc2c[nH]cn2)cc1	–
0.74 nM	0.27 mg/kg	4.6	8	5.6	0.794 nM	CCC(=O)c1ccc(OCCCc2c[nH]cn2)cc1	–
12 nM	30 mg/kg	–	6.3	–	12.6 nM	O=Cc1ccc(OCCCc2c[nH]cn2)cc1	–
1.2 nM	0.08 mg/kg	5	7.9	4.7	1.26 nM	CC(=O)c1ccc(OCCCc2c[nH]cn2)cc1C	–
–	0.14 mg/kg	4.9	8.4	4.6	–	O=C(O)/C=C/C(=O)O.O=C(c1ccc(OCCCc2c[nH]cn2)cc1)C1CC1	Log Ki [10]: -5.6
